Source: ChEMBL document CHEMBL1833793 (Bioorg Med Chem Lett, 2011)

Assays:
[1] = biological target: T1, Neuropeptide Y receptor type 1 (Homo sapiens, UniProt P25929); assay: Antagonist activity at human NPY1 receptor assessed as calcium mobilization by FLIPR assay; type: functional
T1 sequence (P25929 whole entry): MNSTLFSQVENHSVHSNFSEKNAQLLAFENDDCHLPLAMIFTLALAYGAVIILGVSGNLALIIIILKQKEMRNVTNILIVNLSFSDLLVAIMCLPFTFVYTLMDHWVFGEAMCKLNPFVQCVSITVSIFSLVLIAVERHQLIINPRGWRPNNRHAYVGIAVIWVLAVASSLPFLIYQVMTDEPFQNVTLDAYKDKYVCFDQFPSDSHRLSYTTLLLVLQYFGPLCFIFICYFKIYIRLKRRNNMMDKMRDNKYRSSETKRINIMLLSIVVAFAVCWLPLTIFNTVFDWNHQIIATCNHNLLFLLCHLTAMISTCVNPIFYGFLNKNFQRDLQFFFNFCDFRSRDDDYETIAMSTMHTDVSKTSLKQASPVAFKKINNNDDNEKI

[2] = Plasma concentration in rat at 10 mg/kg, po after 4 hrs; type: ADME, organism-based; parameters: dose 10 mg/kg, route oral
Outline: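 Single oral dose of 10 mg/kg in rats, two animals. Plasma was sampled at 4 h and the two values averaged. LOQ 2 ng/mL.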

[3] = Drug uptake in rat brain at 10 mg/kg, po after 4 hrs; type: ADME, organism-based; parameters: dose 10 mg/kg, route oral; conditions: read-out: Drug uptake
Outline: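 Rat single oral dose of 10 mg/kg, two animals; plasma and brain homogenate levels measured at 4 h and averaged; quantification limit 2 ng/mL plasma, 2 ng/g brain.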

Cytochrome P450 2C9 = Cytochrome P450 2C9 (Homo sapiens, UniProt P11712); assay: Inhibition of CYP2C9; type: ADME
[4] = Apparent permeability from basolateral to apical side of the human Caco2 cells; type: ADME, cell-based; conditions: Caco-2
[5] = Tmax in Sprague-Dawley rat at 1 mg/kg, iv and 2 mg/kg, po by HPLC analysis; type: ADME, organism-based; conditions: in vivo
Outline: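 Male Sprague–Dawley rats (n = 2) with jugular and carotid cannulae, 200–250 g, dosed 1 mg/kg iv and 2 mg/kg po in crossover after a 24 h washout. Vehicle was 20% beta-cyclodextrin, pH adjusted with methanesulfonic acid. Twelve serial blood samples were taken over 24 h, plasma measured by HPLC-MS/MS, and parameters derived by noncompartmental analysis.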

Rattus norvegicus [6] = assay: Inhibition of cPP-induced food intake in po dosed rat administered 1 to 24 hrs before cPP challenge measured for 1 hr; type: functional, organism-based
Outline: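 Rats with lateral-ventricle cannulae dosed po with 20% cyclodextrin vehicle or drug (3, 10, 30 mg/kg) 1, 2, 4, 6 or 24 h before i.c.v. cPP (0.6 nmol); food intake monitored 1 h; randomized weekly crossover, n = 2/condition, 16–20 per group; percent of vehicle + cPP intake, one-way ANOVA with Newman–Keuls.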

[7] = Drug uptake in brain of cPP-induced feeding rat model at 3 mg/kg, po after 2 hrs; type: ADME, organism-based; parameters: dose 3 mg/kg, route oral; conditions: read-out: Drug uptake
Outline: (§1)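 Satellite rats (n = 2/dose) sampled each week alongside the cPP feeding test; Lu-series dosed po at 3, 10 or 30 mg/kg as suspension in 20% HP-β-cyclodextrin; plasma (ng/mL) and brain tissue (ng/g) levels taken at 1, 2, 4, 6 and 24 h post-dose; mean ± SD reported.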

[8] = Drug uptake in brain of cPP-induced feeding rat model at 3 mg/kg, po after 4 hrs; type: ADME, organism-based; parameters: dose 3 mg/kg, route oral; conditions: read-out: Drug uptake; outline: as §1
[9] = Plasma concentration in cPP-induced feeding rat model at 10 mg/kg, po after 2 hrs; type: ADME, organism-based; parameters: dose 10 mg/kg, route oral; outline: as §1
[10] = Plasma concentration in cPP-induced feeding rat model at 10 mg/kg, po after 6 hrs; type: ADME, organism-based; parameters: dose 10 mg/kg, route oral; outline: as §1
[11] = Drug uptake in brain of cPP-induced feeding rat model at 10 mg/kg, po after 1 hr; type: ADME, organism-based; parameters: dose 10 mg/kg, route oral; conditions: read-out: Drug uptake; outline: as §1
[12] = Drug uptake in brain of cPP-induced feeding rat model at 10 mg/kg, po after 4 hrs; type: ADME, organism-based; parameters: dose 10 mg/kg, route oral; conditions: read-out: Drug uptake; outline: as §1
[13] = Drug uptake in brain of cPP-induced feeding rat model at 10 mg/kg, po after 6 hrs; type: ADME, organism-based; parameters: dose 10 mg/kg, route oral; conditions: read-out: Drug uptake; outline: as §1
[14] = Plasma concentration in cPP-induced feeding rat model at 30 mg/kg, po after 4 hrs; type: ADME, organism-based; parameters: dose 30 mg/kg, route oral
Outline: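 Satellite rats (n = 2/dose per week), cannulated in the lateral cerebral ventricle for the feeding study, dosed orally at 3, 10 or 30 mg/kg as a suspension in 20% HP-β-cyclodextrin. Plasma was sampled 1, 2, 4, 6 or 24 h after dosing, alongside i.c.v. cPP (0.6 nmol) feeding tests. Values are given as mean with SD.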

[15] = Drug uptake in brain of cPP-induced feeding rat model at 30 mg/kg, po after 4 hrs; type: ADME, organism-based; parameters: dose 30 mg/kg, route oral; conditions: read-out: Drug uptake; outline: as §1
[16] = Drug uptake in brain of cPP-induced feeding rat model at 30 mg/kg, po after 6 hrs; type: ADME, organism-based; parameters: dose 30 mg/kg, route oral; conditions: read-out: Drug uptake; outline: as §1
Rattus norvegicus [17] = assay: Antistress activity against chronic mild stress Sprague-Dawley rat model assessed as increase in sucrose consumption at 10 mg/kg, ip bid measured after 4 weeks; type: functional; conditions: route intraperitoneal
[18] = Oral bioavailability in mouse at 2 mg/kg by HPLC analysis; type: ADME, organism-based; conditions: in vivo
[19] = Tmax in mouse at 1 mg/kg, iv and 2 mg/kg, po by HPLC analysis; type: ADME, organism-based; conditions: in vivo

Sequence of Cytochrome P450 2C9 (P11712 whole entry): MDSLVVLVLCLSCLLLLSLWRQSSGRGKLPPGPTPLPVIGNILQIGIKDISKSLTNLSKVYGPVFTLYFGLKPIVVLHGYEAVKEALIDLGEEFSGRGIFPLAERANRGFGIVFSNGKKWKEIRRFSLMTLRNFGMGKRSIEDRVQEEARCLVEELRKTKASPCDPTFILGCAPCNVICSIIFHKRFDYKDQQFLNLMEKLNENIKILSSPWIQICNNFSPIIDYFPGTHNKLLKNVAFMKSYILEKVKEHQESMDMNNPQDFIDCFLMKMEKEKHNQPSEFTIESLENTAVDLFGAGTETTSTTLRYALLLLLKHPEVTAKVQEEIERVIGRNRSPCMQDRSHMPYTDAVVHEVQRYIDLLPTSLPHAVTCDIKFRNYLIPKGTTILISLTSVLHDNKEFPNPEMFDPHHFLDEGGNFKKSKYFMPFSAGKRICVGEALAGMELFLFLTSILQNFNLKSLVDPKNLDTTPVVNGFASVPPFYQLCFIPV

- IC50 [1]: > 1 µM
- concentration at 4 h [2]: 320 ng/mL
- concentration at 4 h [3]: 460 ng/g
- IC50 (Cytochrome P450 2C9): > 10 µM
- Papp B→A [4]: 40.4 ×10⁻⁶ cm/s
- Tmax [5]: 1.9 h
- concentration at 2 h [7]: 87 ng/g
- concentration at 4 h [8]: 52 ng/g
- concentration at 2 h [9]: 260 ng/mL
- concentration at 6 h [10]: 46 ng/mL
- concentration at 1 h [11]: 179 ng/g
- concentration at 4 h [12]: 172 ng/g
- concentration at 6 h [13]: 124 ng/g
- concentration at 4 h [14]: 519 ng/mL
- concentration at 4 h [15]: 643 ng/g
- concentration at 6 h [16]: 401 ng/g
- bioavailability [18]: 42%
- Tmax [19]: 1.3 h
Compound: CS(=O)(=O)NC[C@H]1CC[C@H](Nc2nc3c(s2)CCSc2ccccc2-3)CC1
- inhibition (Rattus norvegicus [6]): Dose-dependent effect
- Activity (Rattus norvegicus [17]): >10%
